Compound activity from PubChem BioAssay.
KCNK3 block – human KCNK3 channel inhibition, primary screen. 340,000 compounds, 0.84% hits. O14649. CHO-KCNK3 thallium flux, FluxOR fluorescence; hits give low values. B-score at 10 µM;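 active means B-score under library mean minus 4 SD, starting fluorescence ratio at most library mean plus 5 SD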;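 further: more negative B-score means stronger inhibition of thallium flux through KCNK3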
Target sequence (O14649 whole entry, looked up): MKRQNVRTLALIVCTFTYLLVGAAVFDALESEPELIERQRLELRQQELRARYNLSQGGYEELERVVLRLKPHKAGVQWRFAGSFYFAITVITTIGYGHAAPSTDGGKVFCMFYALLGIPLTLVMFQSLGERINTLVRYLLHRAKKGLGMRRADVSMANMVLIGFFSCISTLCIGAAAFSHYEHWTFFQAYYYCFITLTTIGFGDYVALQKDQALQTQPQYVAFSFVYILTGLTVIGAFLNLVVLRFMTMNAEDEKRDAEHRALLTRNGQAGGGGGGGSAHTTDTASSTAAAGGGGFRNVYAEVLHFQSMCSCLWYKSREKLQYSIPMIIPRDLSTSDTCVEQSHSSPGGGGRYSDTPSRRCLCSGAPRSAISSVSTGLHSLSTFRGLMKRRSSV
KCNQ1 block – blocks the human KCNQ1 potassium channel. P51787. CHO-K1 KCNQ1, FluxOR thallium flux fluorescence; hits give high values. B-score at 10 µM. 310,000 compounds, 1.3% hits. AID 2642;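 active means compounds whose thallium flux B-score, printed positive for inhibition, exceeds three library SD while starting fluorescence stays within three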;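 further: channel opened by potassium depolarization with thallium stimulus after 20 min compound exposure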
KCNQ1 pot – human KCNQ1 channel potentiation or activation. CHO-K1 KCNQ1, thallium flux FluxOR fluorescence; hits give high values. B-score at 10 µM. 310,000 compounds, 0.35% hits. AID 2648;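 active means fluorescence ratio B-score, a plate-corrected score, at least three library SD, with initial intensity B-score within 5 SD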
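assay system = KCNQ1-transfected CHO-K1 cells | medium = assay buffer with matched DMSO | probe or stimulus = depolarizing K+/Tl+ stimulus, K2SO4 and Tl2SO4 each 12.5 mM in 5x stock | dosing = single dose | incubation = dye 90 min, compound 20 min, room temperature | detection = kinetic FluxOR fluorescence, 10 s baseline plus 110 s post-stimulus | evaluation = ratio B score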
Cl transport mod – modulates chloride dependent transport by human KCC2; 190,000 compounds, 2.2% hits; AID 1456; B-score of Tl+ flux slope (higher = more flux/activation; lower = inhibition) at 10 µM; Q9H2X9; KCC2 cells, thallium flux FluoZin-2 fluorescence;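 active means thallium flux slope and its plate-corrected score both differing from the plate sample mean at a set confidence after two filtering rounds, in either direction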;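 further: slope of fluorescence scaled to starting intensity during 10 to 20 s after thallium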
hERG rescue – compounds protecting human hERG from proarrhythmic drug block; Q12809; CHO-hERG, FluxOR thallium flux, dofetilide IC70 present; AID 1511; activation (rescue from dofetilide block), less the hit threshold, % at 10 µM; 310,000 compounds, 0.51% hits;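 active means activation above the mean of controls blocked by dofetilide plus 5 SD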;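 further: thallium influx through hERG after potassium depolarization seen as dye fluorescence rise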
KCNK9 inh – blocks the human KCNK9 two-pore domain potassium channel. Q9NPC2. HEK293 KCNK9, FluxOR thallium flux fluorescence; hits give low values. B-score at 10 µM. 310,000 compounds, 1.2% hits;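 active means ratio B-score over 3 SD below the library mean, with starting fluorescence within 5 SD of its mean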;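 further: negative B-score means less thallium flux so channel inhibition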
Target sequence (Q9NPC2 whole entry, looked up, the tested form may be a part): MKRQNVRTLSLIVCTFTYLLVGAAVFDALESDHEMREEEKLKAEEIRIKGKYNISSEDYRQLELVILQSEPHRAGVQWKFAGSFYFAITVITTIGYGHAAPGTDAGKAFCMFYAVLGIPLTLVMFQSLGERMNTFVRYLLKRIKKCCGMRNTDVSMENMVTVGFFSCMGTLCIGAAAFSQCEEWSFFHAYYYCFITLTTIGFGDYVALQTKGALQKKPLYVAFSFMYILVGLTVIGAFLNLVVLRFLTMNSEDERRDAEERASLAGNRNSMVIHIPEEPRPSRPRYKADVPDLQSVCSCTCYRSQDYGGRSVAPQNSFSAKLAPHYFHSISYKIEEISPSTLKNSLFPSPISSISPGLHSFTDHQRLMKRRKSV
KCNQ1 block val – human KCNQ1 channel inhibition, validation assay | shares compounds with KCNQ1 block | KCNQ1 cell line, FluxOR thallium flux fluorescence | inhibition, % at 10 µM | 1,600 compounds, 93% hits;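 active means primary screen active, with duplicate mean exceeding buffer control mean plus 3 SD of buffer wells, cut at about 28% in these data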;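 further: 0% = buffer control ratio and 100% = XE991 inhibitor control ratio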
CHO Tl flux – KCNQ1 inhibitor counter-screen hit in parental CHO cells; shares compounds with KCNQ1 block; parental CHO-K1, FluxOR thallium flux fluorescence ratio; hits give low values; zero means no signal rise above baseline; fluorescence ratio (Tl flux) at 10 µM; 1,600 compounds, 21% hits; AID 588366;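 active means mean of duplicate thallium-flux fluorescence ratios in parental host cells more than 5 SD below the buffer control mean, cut at about 0.38 in these data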;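 further: ratio is peak minus minimum fluorescence divided by baseline fluorescence; actives read low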
KCNQ1 APC inh – blocks human KCNQ1 current in automated patch clamp. calls only at 10 µM. KCNQ1-CHO cells. shares compounds with KCNQ1 block. 490 compounds, 20% hits;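 active means KCNQ1 current drop exceeding 3 SD of negative control wells, seen in both duplicate runs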;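 further: steady state current during a 2 s step from -80 to +40 mV; negative values mean current inhibition and positive values mean potentiation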
KCNQ2 spec – selectivity of KCNQ1 inhibitors: inhibition of rat KCNQ2 channel | shares compounds with KCNQ1 block | KCNQ2 cells, FluxOR thallium flux fluorescence | inhibition, % at 10 µM | 1,600 compounds, 71% hits | AID 651746;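 active means mean percent inhibition of the KCNQ2 thallium signal more than 5 SD above the buffer-only control wells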;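 further: KCNQ2 expressed in CHO cells; 0% = buffer control wells and 100% = XE-991 inhibitor control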
KCNQ1 KCNE1 spec – human KCNQ1/KCNE1 inhibition in KCNQ1 specificity screen; shares compounds with KCNQ1 block; KCNQ1/KCNE1 cells, FluxOR thallium flux fluorescence; inhibition, % at 10 µM; 1,600 compounds, 77% hits;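 active means mean percent inhibition of duplicate wells above the buffer-only control mean plus 3 SD of those controls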;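 further: 0% = buffer only wells and 100% = XE-991 inhibitor control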
* marks the source's active call; other numbers are inactive results. Only some compounds are listed: those with a hit (about 4.1% of all), similar ones and a draw of the others.

How did CCOC(=O)C1=C(C)N(C[C@@H]2CC[C@@H](Cc3ccc(-c4ccccc4)cc3)O2)C(=O)NC1c1ccc(Cl)cc1 (some centres undefined) do in these assays?
KCNK3 block: inactive

What do the screens show for `Cc1ccc(S(=O)(=O)N2CCN(C(=O)CN3C(=O)NC(C)(CCC(C)C)C3=O)CC2)c(C)c1` (centres undefined)?
KCNK3 block: inactive

How did CC(=O)Nc1ccc(NC(=O)Nc2cccc(Cl)c2)cc1 do in these assays?
KCNK3 block: inactive; KCNQ1 block: inactive; KCNQ1 pot: inactive; hERG rescue: -6.6; KCNK9 inh: inactive

How did S=C(NCc1ccc(Cl)c(Cl)c1)NCc1ccco1 do in these assays?
KCNK3 block: inactive; KCNQ1 block: 6*; KCNQ1 pot: inactive; hERG rescue: -11.9; KCNK9 inh: inactive; KCNQ1 block val: 70.5*; CHO Tl flux: 0.485; KCNQ2 spec: inactive; KCNQ1 KCNE1 spec: 104.5%*

Results for CC(C)(C)c1ccc(OCCC(=O)OCC(=O)N2c3ccccc3NC(=O)C2(C)C)cc1 ?
KCNK3 block: inactive; KCNQ1 block: 7*; KCNQ1 pot: inactive; hERG rescue: -31.9; KCNK9 inh: inactive; KCNQ1 block val: 120.5*; CHO Tl flux: 0.291*; KCNQ2 spec: 140.3%*; KCNQ1 KCNE1 spec: 55.5%*

Results for CCOC(=O)CSc1ccc2ccccc2n1 ?
KCNK3 block: inactive; KCNQ1 block: inactive; KCNQ1 pot: inactive; Cl transport mod: -0.973; hERG rescue: -13.0; KCNK9 inh: inactive

How did Cc1ccc(-n2cccn2)c(CN2CCCC(C(=O)c3sccc3C)C2)c1 (centres undefined) do in these assays?
KCNK3 block: inactive; KCNQ1 block: 9*; KCNQ1 pot: inactive; hERG rescue: -17.3; KCNK9 inh: inactive; KCNQ1 block val: 72.0*; CHO Tl flux: 0.404; KCNQ2 spec: 99.0%*; KCNQ1 KCNE1 spec: 54.5%*

What do the screens show for `COc1cccc(NC(=O)c2nc(S(C)(=O)=O)ncc2Cl)c1`?
KCNK3 block: inactive; KCNQ1 block: 7*; KCNQ1 pot: inactive; hERG rescue: -7.0; KCNK9 inh: inactive; KCNQ1 block val: 0.0; CHO Tl flux: 0.427; KCNQ2 spec: inactive; KCNQ1 KCNE1 spec: 51.5%*

What do the screens show for `CC(=O)c1cccc(NC(=O)c2ccc3c(c2)CCN3S(=O)(=O)c2ccccc2)c1`?
KCNK3 block: inactive; KCNQ1 block: 6*; KCNQ1 pot: inactive; hERG rescue: -8.6; KCNK9 inh: inactive; KCNQ1 block val: 65.0*; CHO Tl flux: 0.525; KCNQ2 spec: inactive; KCNQ1 KCNE1 spec: 78.5%*

Results for CCOc1ccc(OCCN2CCCCC2)cc1 ?
KCNK3 block: inactive; KCNQ1 block: inactive; KCNQ1 pot: inactive; Cl transport mod: 0.462; hERG rescue: -3.9; KCNK9 inh: inactive

What do the screens show for `OCCNc1c2ccccc2nc2c(F)c(F)c(F)c(F)c12`?
KCNK3 block: inactive; KCNQ1 block: 6*; KCNQ1 pot: inactive; Cl transport mod: -1.02; hERG rescue: -14.0; KCNK9 inh: inactive; KCNQ1 block val: 84.0*; CHO Tl flux: 0.372*; KCNQ2 spec: 105.0%*; KCNQ1 KCNE1 spec: 101.0%*

How did Cc1cccc(-c2cc(C(=O)Nc3ccc4c(c3)OCCO4)c3ccccc3n2)c1 do in these assays?
KCNK3 block: inactive; KCNQ1 block: 9*; KCNQ1 pot: inactive; Cl transport mod: 0.0113; hERG rescue: -10.4; KCNK9 inh: inactive; KCNQ1 block val: 77.5*; CHO Tl flux: 0.388; KCNQ2 spec: 116.3%*; KCNQ1 KCNE1 spec: 93.0%*

Results for CC(=O)Nc1cccc(NC(=O)c2ccc3c(c2)CCN3S(=O)(=O)c2ccccc2)c1 ?
KCNK3 block: inactive; KCNQ1 block: inactive; KCNQ1 pot: inactive; hERG rescue: -8.8; KCNK9 inh: inactive

Results for O=C(CC(Nc1ccccc1)C(=O)O)c1ccccc1 (centres undefined) ?
KCNK3 block: inactive; KCNQ1 block: inactive; KCNQ1 pot: inactive; hERG rescue: -13.8; KCNK9 inh: inactive

What do the screens show for `O=C(Nc1ccc(Br)cc1)Nc1cnccn1`?
KCNK3 block: inactive; KCNQ1 block: 7*; KCNQ1 pot: inactive; hERG rescue: -11.0; KCNK9 inh: inactive; KCNQ1 block val: 0.0; CHO Tl flux: 0.564; KCNQ2 spec: inactive; KCNQ1 KCNE1 spec: inactive

How did CSC1=NSC2=NC(=O)/C(=C/c3coc4ccccc4c3=O)C(=N)N12 do in these assays?
KCNK3 block: inactive; Cl transport mod: inactive

Results for CCn1c(C)nc2cc(C(=O)OC(C(F)(F)C(F)F)C(F)(F)C(F)F)ccc21 ?
KCNK3 block: inactive; KCNQ1 block: 9*; KCNQ1 pot: inactive; Cl transport mod: 0.0187; hERG rescue: -22.2; KCNK9 inh: inactive; KCNQ1 block val: 131.0*; CHO Tl flux: 0.4; KCNQ1 APC inh: inactive; KCNQ2 spec: 88.7%*; KCNQ1 KCNE1 spec: 115.5%*

What do the screens show for `CCOC(=O)N1CCN(C(=O)/C=C/c2ccc3c(c2)OCO3)CC1`?
KCNK3 block: inactive; KCNQ1 block: inactive; KCNQ1 pot: inactive; Cl transport mod: 0.704; hERG rescue: -11.8; KCNK9 inh: inactive

How did COc1cc(/C=C/CN2CCC(Oc3ccc(C(=O)N4CCCC4)cc3)CC2)ccc1O do in these assays?
KCNK3 block: inactive; KCNQ1 block: inactive; KCNQ1 pot: inactive; hERG rescue: -12.5; KCNK9 inh: inactive

How did O=C(Nc1ccccn1)c1cc(-c2cccc(Cl)c2)nc2ccccc12 do in these assays?
KCNK3 block: inactive; KCNQ1 block: 7*; KCNQ1 pot: inactive; Cl transport mod: -2.05; hERG rescue: -18.6; KCNK9 inh: inactive; KCNQ1 block val: 92.0*; CHO Tl flux: 0.405; KCNQ1 APC inh: inactive; KCNQ2 spec: 115.0%*; KCNQ1 KCNE1 spec: 151.0%*
